SKN-1 inh: C. elegans SKN-1 inhibition; 0.49% of 360,000 active; C. elegans VP596 Pgst-4::GFP/RFP ratio, acrylamide-induced, 24 h; AID 624304; inhibition, % at 21.8 µM;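 active = interference check ratio from 0.5 to 1.5 plus GFP to RFP signal ratio inhibition reaching or exceeding a fixed threshold, cut at about 30% in these data, passing the limit was not always enough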
MT1-MMP act inh: blocks activation of human MT1-MMP | 0.061% of 360,000 active | P50281 | GFP/RFP ratio change, % at 20 µM | HT1080 RFP-PRO-GFP cells, GFP/RFP ratio fluorescence, overnight; percent of plate control window, DMSO zero;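 active = GFP/RFP ratio change of at least 30% with cell ATP level not reduced by more than half and red fluorescence within 50% of control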
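Assay system: RFP-PRO-GFP reporter HT1080 cells; read-out basis: GFP/RFP fluorescence ratio; benchmarks: DMSO wells and RFP-L50D-GFP cells; doses: 20 µM single dose, 1% DMSO; schedule: overnight cell settling, then overnight compound exposure, 37 °C, 5% CO2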
Cneo AK release: causes C. neoformans cell lysis; adenylate kinase release luminescence, 4 h; normalised: neutral wells 0, clomiphene wells 100; lysis activity, % at 15 µM; 0.2% of 360,000 active;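 active = mean lysis activity across replicates of at least 80%, whatever share of replicates individually reach that level; inactive = mean lysis activity below 80%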
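Material: C. neoformans cells; Schedule: 4 h static compound exposure, 37 °C, read 1 h post-reagent; Measured by: adenylate kinase release luminescence; Read-out: signal increase indicating cell lysis; Controls: Clomiphene as positive lysis control.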
hiPSC survival: increases survival of single human iPS cells. hiPSC single-cell survival, ATPlite luminescence; 100% = ROCK inhibitor wells, 0% = DMSO. survival enhancement, % at 20 µM. 0.044% of 360,000 active. AID 602274; in the data active = survival enhancement above about 18%;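 note: cells exposed to compounds for 16 hours before the ATP read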
rRNA inh HTS: selective bacterial rRNA inhibition in E. coli | E. coli WT GFP vs humanized-ribosome RFP mutants, fluorescence, 24 h; active compounds read low; DMSO median 0, no signal -100 | GFP signal change (wild-type ribosome), % (concentration not given with the values) | 1.6% of 350,000 active;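 active = significant combined selectivity score with lowered wild-type GFP, culture density cut under 30%, mutant RFP and density less affected; inactive = any of these conditions unmet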
DAGLB inh: diacylglycerol lipase beta (human) inhibition; Q8NCG7; HEK293T DAGLB membrane lysate, EnzChek fluorogenic substrate; inhibition, % at 5.17 µM; 0.059% of 340,000 active; in the data active = inhibition above about 34%;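 note: 0% = enzyme with vehicle and 100% = wells lacking enzyme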
Target sequence (Q8NCG7 whole entry, looked up): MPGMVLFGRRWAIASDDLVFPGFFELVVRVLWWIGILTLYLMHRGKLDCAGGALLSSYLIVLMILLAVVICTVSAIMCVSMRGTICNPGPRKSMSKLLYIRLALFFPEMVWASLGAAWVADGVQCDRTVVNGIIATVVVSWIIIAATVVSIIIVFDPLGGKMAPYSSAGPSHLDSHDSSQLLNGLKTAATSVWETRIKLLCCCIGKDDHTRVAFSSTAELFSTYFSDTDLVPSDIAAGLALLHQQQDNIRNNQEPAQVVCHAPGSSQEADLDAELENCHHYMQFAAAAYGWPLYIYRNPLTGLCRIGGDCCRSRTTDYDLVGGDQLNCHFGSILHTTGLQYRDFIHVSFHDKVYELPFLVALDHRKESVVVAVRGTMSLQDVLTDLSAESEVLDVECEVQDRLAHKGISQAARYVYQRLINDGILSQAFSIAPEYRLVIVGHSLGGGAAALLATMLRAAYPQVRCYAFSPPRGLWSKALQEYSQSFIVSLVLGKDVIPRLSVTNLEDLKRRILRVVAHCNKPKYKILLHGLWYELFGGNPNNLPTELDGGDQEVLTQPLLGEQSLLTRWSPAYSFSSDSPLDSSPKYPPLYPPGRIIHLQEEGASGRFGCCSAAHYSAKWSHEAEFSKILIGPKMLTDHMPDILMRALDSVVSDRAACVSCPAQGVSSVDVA
* = called active by the depositor; x = no result given. In the library only some 1.8% were active in any assay of this set; here they are far more common.

SMILES	SKN-1 inh	MT1-MMP act inh	Cneo AK release	hiPSC survival	rRNA inh HTS	DAGLB inh
CN(C)CCN(C(=O)c1ccc2ccccc2c1)c1nc2cc3c(cc2s1)OCO3	16.2	5.9	0.1	19.1*	-7.9	-6.8
CC=Cc1ccc2n(c1=O)C[C@H]1[C@H](CO)[C@@H](C(=O)NC3CCCC3)N(CC3CCCCC3)[C@@H]21 (mixture of isomers)	x	x	-1.2	x	-15.1	x
Cc1c(N=C2N=C(NC(=O)NC(C)(C)C)c3ccccc32)c(=O)n(-c2ccccc2)n1C	3.0	-7.5	x	2.3	12.7	-1.4
Cc1nc2c(C)cccc2c(SC(=N)N)c1CC=C(Cl)Cl	2.0	-3.6	x	0.1	-20.9*	-1.4
COc1ccc(NC(=O)N(C)C[C@@H]2Oc3ccc(NS(=O)(=O)c4ccccc4)cc3CC(=O)N([C@H](C)CO)C[C@@H]2C)cc1	x	x	x	x	1.8	x
COc1ccc(CN2C[C@@H](C)[C@@H](OC)CN(C)C(=O)c3cc(NC(=O)C4CC4)ccc3OC[C@H]2C)cc1	x	x	-6.0	x	1.9	x
COc1cccc(NC(=O)COC(=O)c2c(F)cccc2F)c1	-2.1	1.5	3.8	3.8	x	-4.5
COc1ccccc1NC(=O)N[C@@H]1CC[C@@H](CCn2cc(C3(O)CCCC3)nn2)O[C@@H]1CO	x	x	-0.3	x	x	x
Cc1ccc2c([N+](=O)[O-])c(C)ccc2n1	35.4*	-8.7	-1.0	0.3	x	0.6
Cc1noc(C)c1NC(=O)Nc1ccc2c(c1)C(=O)N([C@H](C)CO)C[C@@H](C)[C@@H](CN(C)Cc1ccc(C(=O)O)cc1)OCCCC[C@H](C)O2	x	x	0.3	x	9.3	x
Cc1cccc(NCc2cc(Cl)ccc2O)n1	0.8	3.3	-1.5	2.8	-51.7*	-2.4
O=C(/C=C/c1ccc(S(=O)(=O)NCc2ccco2)cc1)NCc1ccccc1Cl	4.6	-0.4	x	-1.2	-26.8*	-3.5
O=C(/C=C/c1cccs1)c1ccc(N2CCOCC2)cc1	36.1*	-0.7	-11.7	-4.6	5.3	1.1
Fc1cccc(/C=N/Nc2ccc3ccccc3n2)c1	13.5	1.0	x	-1.5	-24.1*	-6.1
NC(=O)Cn1cc(/C=N\NS(=O)(=O)c2ccc(Cl)cc2)c2ccccc21	-21.2	0.3	3.9	-0.6	-11.1	-2.2
O=C(O)c1ccc(COc2ccc3ccccc3c2)o1	-8.0	-3.5	0.1	0.2	-17.1*	1.4
O=C(CNC(=O)C(c1ccccc1)c1ccccc1)N/N=C/c1ccc(O)cc1O	-0.7	1.4	x	-0.5	-19.9*	-1.4
O=C(/C=C/c1ccccc1)c1ccc(NC2=NCCCS2)cc1	12.5	-4.0	-8.4	-2.6	-26.5*	-0.3
O=c1/c(=C\c2ccc(F)cc2)sc2n1CCCN=2	39.3*	6.7	x	-0.5	-0.5	-3.1
O=C(O)COn1c(-c2ccc(Cl)cc2)nc2ccc(Cl)cc21	12.0	4.6	x	0.7	2.4	4.0
Cc1ccc(C(=O)C2CCN(CC(=O)Nc3nc(C)cs3)CC2)cc1	-11.0	1.2	-3.2	-3.6	-21.5*	-1.1
O=C(c1ccc(Br)cc1)c1cc2ccc(O)cc2oc1=O	13.8	0.0	0.7	-0.4	-32.6	2.9
Cc1noc(C)c1S(=O)(=O)Nc1ccccc1Cl	14.2	-0.1	-0.1	0.1	9.5	1.6
CC[N+](CC)(CC)CCOc1ccc(/C=C/c2ccccc2)cc1	17.0	-5.4	-1.0	-3.1	-53.5	7.9
c1ccc(NCc2cccnc2)cc1	-0.5	2.1	1.8	-0.2	x	-1.6
SMILES	SKN-1 inh	MT1-MMP act inh	Cneo AK release	hiPSC survival	rRNA inh HTS	DAGLB inh
CCOC(=O)CN(C(=O)CSc1nnc(COc2ccc(OC)cc2)n1CC)c1ccccc1	2.5	7.8	-1.3	0.4	-27.0*	1.3
CCOC(=O)C1CCN(c2ncnc3c2nnn3Cc2ccccc2Cl)CC1	-7.4	-2.9	-1.3	1.0	-20.5*	-7.9
COc1cc2c(cc1OC)CN(C(=O)c1cc(S(=O)(=O)N3CCOCC3)ccc1Cl)CC2	-15.3	-2.7	-1.6	-2.8	x	-2.0
CO[C@H]1CN(C)C(=O)c2cc(NS(=O)(=O)CC(F)(F)F)ccc2OC[C@@H](C)N(Cc2ccccn2)C[C@@H]1C	x	x	2.3	x	-1.2	x
Cc1ccc(S(=O)(=O)NC(=O)C2(C)CCN2C(=O)Cc2ccc(-c3ccccc3)cc2)cc1 (stereo not drawn)	-2.5	7.7	-2.6	-0.6	-33.6*	x
COc1cc(NC(=O)C2CCCN(c3ncnc4c3nc3n4CCCCC3)C2)cc(OC)c1OC (stereo not drawn)	-14.5	0.4	-10.3	1.4	-26.4	-4.1
COc1cccc(CN(C)C(=S)Nc2ccc(C)c(C)c2)c1	0.0	0.6	x	0.2	-24.9*	-4.0
COCCNC(=O)/C(C#N)=C/C(C)=C/c1ccccc1	-0.1	-1.0	x	-0.7	-21.9*	-2.4
O=c1c2ccccc2nc(COc2ccccc2)n1/N=C/c1ccc(O)c(O)c1	-3.4	3.3	-6.4	0.3	-30.6*	14.0
O=C(NCc1ccccc1)[C@H]1[C@H](CO)[C@H]2Cn3c(cccc3=O)[C@@H]1N2C(=O)Cc1ccccn1	x	x	1.2	x	1.0	x
Cc1ccccc1S(=O)(=O)N1CCCCN2[C@H](C1)[C@H](c1ccc(-c3ccccc3)cc1)[C@@H]2CO	x	x	-2.0	x	x	x
Cc1ccc(S(=O)(=O)Nc2ccc3c(c2)C(=O)N([C@H](C)CO)C[C@H](C)[C@H](CN(C)C(=O)Nc2cccc4ccccc24)O3)cc1	x	x	-13.6	x	-1.3	x
COc1ccc2nc(C(F)(F)Cl)c(C#N)c(N)c2c1	-2.9	-5.1	x	0.9	-39.7*	-2.5
CC(C)C#Cc1ccc([C@@H]2[C@H](CO)N3CCCCN(S(=O)(=O)Cc4ccccc4)C[C@@H]23)cc1	x	x	2.4	x	-42.4*	x
CCCNC(=O)Nc1ccc2c(c1)C(=O)N(C)C[C@H](OC)[C@H](C)CN(Cc1ccccc1)[C@@H](C)CO2	x	x	x	x	-1.6	x
COc1ccc(/C=N/Nc2nc(Nc3ccccc3)nc(N3CCCC3)n2)cc1	9.7	6.8	x	-2.0	12.8	-4.0
CCn1c(C)c(C)c2cc(C(=O)N3CCc4ccccc4C3)ccc21	42.2*	-5.3	4.6	0.0	-51.8	-4.0
Cc1cc(OCc2nc3ccccc3s2)ccc1N	11.9	-2.2	x	-0.7	x	-2.0
CNC[C@H]1OCCCC[C@H](C)Oc2ccc(NS(=O)(=O)c3cn(C)cn3)cc2C(=O)N([C@@H](C)CO)C[C@H]1C	x	x	-6.8	x	5.1	x
C[C@H](CO)N1C[C@H](C)[C@@H](CN(C)C(=O)Nc2ccc(C(F)(F)F)cc2)OCCCC[C@H](C)Oc2ccc(NS(=O)(=O)c3cccs3)cc2C1=O	x	x	0.2	x	-0.9	x
